Reference: ChEMBL document CHEMBL2331550, “Design, synthesis and structure-activity relationship of novel tricyclic benzimidazolone derivatives as potent 18 kDa translocator protein (TSPO) ligands” (Bioorg Med Chem, 2013)
≈ marks a conversion by molar mass, not a printed value.

What was measured:
[1] = Metabolic stability in rat liver S9 fraction assessed as compound remaining at 1 uM after 30 mins; type: ADME, subcellular; details: read-out: Stability
[2] = biological target: Translocator protein (Rattus norvegicus) (UniProt P16257); assay: Displacement of [3H]PK11195 from TSPO in Sprague-Dawley rat kidney mitochondria at 100 nM after 1 hr by liquid scintillation counting analysis
[3] = biological target: Translocator protein (Rattus norvegicus, UniProt P16257); assay: Displacement of [3H]PK11195 from TSPO in Sprague-Dawley rat kidney mitochondria after 1 hr by liquid scintillation counting analysis
[4] = species on record: Rattus norvegicus; assay: Displacement of [3H]flumazenil from CBR in Sprague-Dawley rat cerebral cortex membrane at 10 uM after 1 hr by liquid scintillation counting analysis; type: tissue-based
In short: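 Male SD rat cerebral cortex was homogenised in potassium phosphate buffer (200 mM KCl, 20 mM KOH, 20 mM KH2PO4, pH 7.4) and washed at 32,500×g. Membranes were incubated with 1.0 nM [3H]-flumazenil (final) and 10 µM test compound for 1 h at 25 °C, then GF/B-filtered and counted by scintillation. Nonspecific binding was taken with […]. Percent inhibition of specific binding was measured in duplicate.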

[5] = Metabolic stability in rat liver S9 fraction assessed as compound remaining at 10 uM after 30 mins; type: ADME, subcellular; details: read-out: Stability
[6] = Aqueous solubility of the compound at pH 2.5; type: physicochemical
[7] = Aqueous solubility of the compound at pH 7.4; type: physicochemical

Chain of Translocator protein (P16257 whole entry, looked up): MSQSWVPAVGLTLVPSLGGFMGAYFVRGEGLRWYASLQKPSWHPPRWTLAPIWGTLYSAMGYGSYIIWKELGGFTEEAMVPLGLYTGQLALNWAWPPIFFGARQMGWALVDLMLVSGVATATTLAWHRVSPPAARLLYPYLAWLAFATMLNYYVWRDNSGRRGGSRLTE
Chain of Translocator protein (Rattus norvegicus) (P16257 whole entry, looked up): as above

| remaining at 0.5 h, 1 µM [1] [%] | Ki [3] [nM] | inhibition [4] [%] | SMILES | also measured |
| --- | --- | --- | --- | --- |
| 1 | – | – | COc1cccc(-c2cc3c4c(c2)n(CC(=O)N(C)c2ccccc2)c(=O)n4CCC3)c1 | – |
| 12 | 0.94 | 14 | CN(C(=O)Cn1c(=O)n2c3c(cc(-c4ccccc4)cc31)CCC2)c1ccccc1 | – |
| 1 | 0.32 | 30 | CN(C(=O)Cn1c(=O)n2c3c(cc(-c4ccccc4)cc31)CCCC2)c1ccccc1 | – |
| 1 | 0.23 | 72 | CN(Cc1ccccc1)C(=O)Cn1c(=O)n2c3c(cc(-c4ccccc4)cc31)CCC2 | – |
| 1 | 0.21 | 68 | CN(C(=O)Cn1c(=O)n2c3c(cc(-c4ccccc4)cc31)OCC2)c1ccccc1 | – |
| – | 0.73 | 3 | COc1ccc(N(C)C(=O)Cn2c(=O)n3c4c(cc(-c5ccccc5)cc42)CCC3)cc1 | remaining at 0.5 h, 10 µM [5]: 0% |
| 0 | 0.13 | 4 | CN(C(=O)Cn1c(=O)n2c3c(cc(-c4ccccc4)cc31)CCC2)c1ccc(Cl)cc1 | – |
| 0 | 0.44 | 3 | CN(C(=O)Cn1c(=O)n2c3c(cc(-c4ccccc4)cc31)CCC2)c1cccc(Cl)c1 | – |
| 0 | 2.1 | 36 | CN(C(=O)Cn1c(=O)n2c3c(cc(-c4ccccc4)cc31)CCC2)c1cccnc1 | – |
| 0 | 15 | 24 | CN(C(=O)Cn1c(=O)n2c3c(cc(-c4ccccc4)cc31)CCC2)c1ccncc1 | – |

Further lines, the molecule ahead of its results:

| SMILES | remaining at 0.5 h, 1 µM [1] [%] | Ki [3] [nM] | inhibition [4] [%] | also measured |
| --- | --- | --- | --- | --- |
| CN(C(=O)Cn1c(=O)n2c3c(cc(-c4ccc(C(F)(F)F)cc4)cc31)CCC2)c1ccccc1 | 0 | – | – | – |
| CN(C(=O)Cn1c(=O)[nH]c2ccc(-c3ccccc3)cc21)c1ccccc1 | – | – | – | inhibition [2]: 86% |
| O=C(Cn1c(=O)n2c3c(cc(-c4ccccc4)cc31)CCC2)Nc1ccccc1 | 62 | 33 | 27 | – |
| CN(C(=O)Cn1c(=O)n2c3c(cccc31)CCC2)c1ccccc1 | – | – | – | remaining at 0.5 h, 10 µM [5]: 0% |
| CN(C(=O)Cn1c(=O)n2c3c(cc(-c4cccc(C(F)(F)F)c4)cc31)CCC2)c1ccccc1 | 0 | – | – | – |
| COc1cccc(N(C)C(=O)Cn2c(=O)n3c4c(cc(-c5ccccc5)cc42)CCC3)c1 | 0 | 0.28 | 6 | – |
| CN(C(=O)Cn1c(=O)n2c3c(cc(-c4ccncc4)cc31)CCC2)c1ccccc1 | 3 | – | – | – |
| CN(C(=O)Cn1c(=O)n2c3c(cc(Br)cc31)CCC2)c1ccccc1 | – | – | – | remaining at 0.5 h, 10 µM [5]: 0% |
| CN(C(=O)Cn1c(=O)n2c3c(cc(-c4ccccn4)cc31)CCC2)c1ccccc1 | 0 | – | – | – |
| CN(C(=O)Cn1c(=O)n2c3c(cc(Nc4cccnc4)cc31)CCC2)c1ccccc1 | 41 | – | – | solubility [6]: > 1000 µg/mL; solubility [7]: 4 µg/mL (≈ 9.67 µM) |
| CN(C(=O)Cn1c(=O)n2c3c(cc(-c4ccccc4)cc31)CCC2)c1ccccn1 | 0 | 2.5 | 34 | – |
| CN(C(=O)Cn1c(=O)n2c3c(cc(-c4cccnc4)cc31)CCC2)c1ccccc1 | – | – | – | remaining at 0.5 h, 10 µM [5]: 0% |
| CCCN(CCC)C(=O)Cn1c(=O)n2c3c(cc(-c4ccccc4)cc31)CCC2 | 1 | 1.7 | 11 | – |
| CN(C(=O)Cn1c(=O)n(C)c2ccc(-c3ccccc3)cc21)c1ccccc1 | – | – | – | inhibition [2]: 100% |
| COc1ccc(-c2cc3c4c(c2)n(CC(=O)N(C)c2ccccc2)c(=O)n4CCC3)cc1 | – | – | – | remaining at 0.5 h, 10 µM [5]: 2% |
